Measured values: ChEMBL document CHEMBL1121508, “Synthesis of alpha-methylene-gamma-butyrolactones: a structure-activity relationship study of their allergenic power” (1980)

Experiments:
Assay type in all cases: functional
Cavia porcellus [1] = organism: Cavia porcellus; assay: Average skin reaction in guinea pig sensitized to alpha-methylene-gamma-butyrolactone
Method in brief: (§1)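 Female guinea pigs (albino Hartley and Himalayan spotted Füllingsdorf), 300–500 g, sensitized by Klečak's method. The hapten was emulsified in Freund's complete adjuvant and injected intradermally into the shaved nuchal region on alternate days, five injections in all. Skin reactions at elicitation were scored up to 3 (erythema plus swelling well beyond the test area) and 4 (necrosis or ulceration). Irritation thresholds were first set on untreated animals by the same elicitation procedure.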

Cavia porcellus [2] = organism: Cavia porcellus; assay: Average skin reaction in guinea pig sensitized to the sesquiterpene alantolactone; method in brief: as §1
Cavia porcellus [3] = organism: Cavia porcellus; assay: Average skin reaction in guinea pig sensitized to the sesquiterpene isoalantolactone; method in brief: as §1
Cavia porcellus [4] = organism: Cavia porcellus; assay: Number of guinea pigs sensitized to alpha-methylene-gamma-butyrolactone (out of 10 guinea pigs); method in brief: as §1; note: test concentration or dose not given here
Cavia porcellus [5] = organism: Cavia porcellus; assay: Number guinea pigs sensitized to the sesquiterpene alantolactone (out of 7 guinea pigs); method in brief: as §1; note: test concentration or dose not given here
Cavia porcellus [6] = organism: Cavia porcellus; assay: Number of guinea pigs sensitized to the sesquiterpene isoalantolactone (out of 8 guinea pigs); method in brief: as §1; note: test concentration or dose not given here
Cavia porcellus [7] = organism: Cavia porcellus; assay: Open Epicutaneous tests were performed on guinea pigs sensitized to alpha-methylene-gamma-butyrolactone; method in brief: as §1; note: test concentration or dose not given here
Cavia porcellus [8] = organism: Cavia porcellus; assay: Average skin reaction in guinea pig sensitized to alpha-methylene-gamma-butyrolactone (toxic); method in brief: as §1
Cavia porcellus [9] = organism: Cavia porcellus; assay: Average skin reaction in guinea pig sensitized to the sesquiterpene alantolactone (toxic); method in brief: as §1
Cavia porcellus [10] = organism: Cavia porcellus; assay: Average skin reaction in guinea pig sensitized to the sesquiterpene isoalantolactone (toxic); method in brief: as §1
Cavia porcellus [11] = organism: Cavia porcellus; assay: Average skin reaction in guinea pig sensitized to the sesquiterpene alantolactone*-toxic; method in brief: as §1

## C=C1C(=O)OC(c2ccccc2)(c2ccccc2)C1C(=O)OCC (centres undefined)
Cavia porcellus [1]
  Average skin reaction: 0
Cavia porcellus [2]
  Average skin reaction: 0.1
Cavia porcellus [3]
  Average skin reaction: 0
Cavia porcellus [4]
  No. of sensitive: 0
Cavia porcellus [5]
  No. of sensitive: 1
Cavia porcellus [6]
  No. of sensitive: 0

## C=C1CC2(OC1=O)C1CCC(C1)C2(C)C (centres undefined)
Cavia porcellus [1]
  Average skin reaction: 0
Cavia porcellus [2]
  Average skin reaction: 0.7
Cavia porcellus [3]
  Average skin reaction: 1.1
Cavia porcellus [4]
  No. of sensitive: 0
Cavia porcellus [5]
  No. of sensitive: 7
Cavia porcellus [6]
  No. of sensitive: 8

## C=C1CC(CC)(CC)OC1=O
Cavia porcellus [1]
  Average skin reaction: 0
Cavia porcellus [2]
  Average skin reaction: 0.4
Cavia porcellus [3]
  Average skin reaction: 0.7
Cavia porcellus [4]
  No. of sensitive: 0
Cavia porcellus [5]
  No. of sensitive: 5
Cavia porcellus [6]
  No. of sensitive: 8

## C=C1CC(c2ccccc2)(c2ccccc2)OC1=O
Cavia porcellus [2]
  Average skin reaction: 0.9
Cavia porcellus [3]
  Average skin reaction: 0.4
Cavia porcellus [7]
  Average skin reaction: 0
Cavia porcellus [4]
  No. of sensitive: 0
Cavia porcellus [5]
  No. of sensitive: 7
Cavia porcellus [6]
  No. of sensitive: 5

## C=C1C(=O)OC2CC3(C)CCCC(=O)C3CC12 (centres undefined)
Cavia porcellus [2]
  Average skin reaction: 0.9
Cavia porcellus [3]
  Average skin reaction: 0.9
Cavia porcellus [5]
  No. of sensitive: 7
Cavia porcellus [6]
  No. of sensitive: 8

## C=C1CC2(CCCC3CCCCC32)OC1=O (centres undefined)
Cavia porcellus [1]
  Average skin reaction: 0
Cavia porcellus [2]
  Average skin reaction: 1.4
Cavia porcellus [3]
  Average skin reaction: 1.4
Cavia porcellus [4]
  No. of sensitive: 0
Cavia porcellus [5]
  No. of sensitive: 7
Cavia porcellus [6]
  No. of sensitive: 8

## C=C1C(=O)OC2CC3(C)CCCC4(CO4)C3CC12 (centres undefined)
Cavia porcellus [2]
  Average skin reaction: 0.7
Cavia porcellus [3]
  Average skin reaction: 1
Cavia porcellus [5]
  No. of sensitive: 7
Cavia porcellus [6]
  No. of sensitive: 8

## C=C1CC2(CCC(C(C)(C)C)CC2)OC1=O (centres undefined)
Cavia porcellus [1]
  Average skin reaction: 0
Cavia porcellus [2]
  Average skin reaction: 0.8
Cavia porcellus [3]
  Average skin reaction: 1.1
Cavia porcellus [4]
  No. of sensitive: 1
Cavia porcellus [5]
  No. of sensitive: 6
Cavia porcellus [6]
  No. of sensitive: 8

## C=C1CC2(CCC3(CC2)CC(=C)C(=O)O3)OC1=O (centres undefined)
Cavia porcellus [1]
  Average skin reaction: 0
Cavia porcellus [2]
  Average skin reaction: 0
Cavia porcellus [3]
  Average skin reaction: 0.1
Cavia porcellus [4]
  No. of sensitive: 0
Cavia porcellus [5]
  No. of sensitive: 0
Cavia porcellus [6]
  No. of sensitive: 1

## C=C1C(=O)OC2CCCCC12 (centres undefined)
Cavia porcellus [1]
  Average skin reaction: 0.1
Cavia porcellus [2]
  Average skin reaction: 0.1
Cavia porcellus [3]
  Average skin reaction: 0.1
Cavia porcellus [4]
  No. of sensitive: 3
Cavia porcellus [5]
  No. of sensitive: 1
Cavia porcellus [6]
  No. of sensitive: 1

## C=C1CC2(OC1=O)C1CC3CC(C1)CC2C3 (centres undefined)
Cavia porcellus [1]
  Average skin reaction: 0.1
Cavia porcellus [2]
  Average skin reaction: 0.8
Cavia porcellus [3]
  Average skin reaction: 0.8
Cavia porcellus [4]
  No. of sensitive: 2
Cavia porcellus [5]
  No. of sensitive: 6
Cavia porcellus [6]
  No. of sensitive: 8

## C=C1CC2(CC[C@@]3(C)C(CC[C@H]4[C@@H]5CC[C@H](C(C)CCCC(C)C)[C@@]5(C)CC[C@@H]43)C2)OC1=O (some centres undefined)
Cavia porcellus [1]
  Average skin reaction: 0
Cavia porcellus [2]
  Average skin reaction: 0.1
Cavia porcellus [3]
  Average skin reaction: 0
Cavia porcellus [4]
  No. of sensitive: 0
Cavia porcellus [5]
  No. of sensitive: 1
Cavia porcellus [6]
  No. of sensitive: 0

## C=C1CC(C(C)(C)C)OC1=O (centres undefined)
Cavia porcellus [1]
  Average skin reaction: 0.1
Cavia porcellus [2]
  Average skin reaction: 0.3
Cavia porcellus [3]
  Average skin reaction: 0.5
Cavia porcellus [4]
  No. of sensitive: 1
Cavia porcellus [5]
  No. of sensitive: 3
Cavia porcellus [6]
  No. of sensitive: 5

## C=C1C(=O)OC2C3CCC(C3)C12 (centres undefined)
Cavia porcellus [1]
  Average skin reaction: 0.1
Cavia porcellus [2]
  Average skin reaction: 0.9
Cavia porcellus [3]
  Average skin reaction: 1
Cavia porcellus [4]
  No. of sensitive: 2
Cavia porcellus [5]
  No. of sensitive: 7
Cavia porcellus [6]
  No. of sensitive: 8

## C=C1CC(C)(c2ccccc2)OC1=O (centres undefined)
Cavia porcellus [8]
  Average skin reaction: 0.4
Cavia porcellus [9]
  Average skin reaction: 1.1
Cavia porcellus [10]
  Average skin reaction: 1.3
Cavia porcellus [4]
  No. of sensitive: 5
Cavia porcellus [5]
  No. of sensitive: 7
Cavia porcellus [6]
  No. of sensitive: 8

## C=C1CC(C)(CC(C)(C)C)OC1=O (centres undefined)
Cavia porcellus [1]
  Average skin reaction: 0.1
Cavia porcellus [2]
  Average skin reaction: 0.6
Cavia porcellus [3]
  Average skin reaction: 0.8
Cavia porcellus [4]
  No. of sensitive: 2
Cavia porcellus [5]
  No. of sensitive: 6
Cavia porcellus [6]
  No. of sensitive: 7

## C=C1CC2(CC3CCC2C3)OC1=O (centres undefined)
Cavia porcellus [1]
  Average skin reaction: 0
Cavia porcellus [2]
  Average skin reaction: 0.3
Cavia porcellus [3]
  Average skin reaction: 0.2
Cavia porcellus [4]
  No. of sensitive: 0
Cavia porcellus [5]
  No. of sensitive: 4
Cavia porcellus [6]
  No. of sensitive: 4

## C=C1CC2(CCCc3ccccc32)OC1=O (centres undefined)
Cavia porcellus [1]
  Average skin reaction: 0.9
Cavia porcellus [9]
  Average skin reaction: 1.7
Cavia porcellus [10]
  Average skin reaction: 2
Cavia porcellus [4]
  No. of sensitive: 10
Cavia porcellus [5]
  No. of sensitive: 7
Cavia porcellus [6]
  No. of sensitive: 8

## C=C1CC2(CC3CC4(CC(=C)C(=O)O4)CC3C2)OC1=O (centres undefined)
Cavia porcellus [1]
  Average skin reaction: 0
Cavia porcellus [2]
  Average skin reaction: 0.2
Cavia porcellus [3]
  Average skin reaction: 0.2
Cavia porcellus [4]
  No. of sensitive: 1
Cavia porcellus [5]
  No. of sensitive: 2
Cavia porcellus [6]
  No. of sensitive: 3

## C=C1CC2(CCCCCCCCC2)OC1=O
Cavia porcellus [1]
  Average skin reaction: 0
Cavia porcellus [2]
  Average skin reaction: 1.1
Cavia porcellus [3]
  Average skin reaction: 0.9
Cavia porcellus [4]
  No. of sensitive: 0
Cavia porcellus [5]
  No. of sensitive: 7
Cavia porcellus [6]
  No. of sensitive: 7

## C=C1CC2(CCCCCC2)OC1=O
Cavia porcellus [1]
  Average skin reaction: 0.1
Cavia porcellus [2]
  Average skin reaction: 1.1
Cavia porcellus [3]
  Average skin reaction: 1.2
Cavia porcellus [4]
  No. of sensitive: 2
Cavia porcellus [5]
  No. of sensitive: 7
Cavia porcellus [6]
  No. of sensitive: 8

## C=C1CC(c2ccccc2)OC1=O (centres undefined)
Cavia porcellus [8]
  Average skin reaction: 1.4
Cavia porcellus [9]
  Average skin reaction: 1.1
Cavia porcellus [10]
  Average skin reaction: 1.5
Cavia porcellus [4]
  No. of sensitive: 10
Cavia porcellus [5]
  No. of sensitive: 7
Cavia porcellus [6]
  No. of sensitive: 8

## C=C1CC(C)(CC)OC1=O (centres undefined)
Cavia porcellus [1]
  Average skin reaction: 0
Cavia porcellus [2]
  Average skin reaction: 0.4
Cavia porcellus [3]
  Average skin reaction: 0.4
Cavia porcellus [4]
  No. of sensitive: 0
Cavia porcellus [5]
  No. of sensitive: 5
Cavia porcellus [6]
  No. of sensitive: 6

## C=C1CC(CC)OC1=O (centres undefined)
Cavia porcellus [1]
  Average skin reaction: 0
Cavia porcellus [4]
  No. of sensitive: 0

## C=C1CC(C(C)C)(C(C)C)OC1=O
Cavia porcellus [1]
  Average skin reaction: 0
Cavia porcellus [11]
  Average skin reaction: 0.6
Cavia porcellus [3]
  Average skin reaction: 0.5
Cavia porcellus [4]
  No. of sensitive: 0
Cavia porcellus [5]
  No. of sensitive: 6
Cavia porcellus [6]
  No. of sensitive: 6

## C=C1CC(C)OC1=O (centres undefined)
Cavia porcellus [1]
  Average skin reaction: 0.6
Cavia porcellus [2]
  Average skin reaction: 0
Cavia porcellus [3]
  Average skin reaction: 0
Cavia porcellus [4]
  No. of sensitive: 7
Cavia porcellus [5]
  No. of sensitive: 0
Cavia porcellus [6]
  No. of sensitive: 0

## C=C1CC2(OC1=O)C(C)CCCC2C (centres undefined)
Cavia porcellus [1]
  Average skin reaction: 0
Cavia porcellus [2]
  Average skin reaction: 1
Cavia porcellus [3]
  Average skin reaction: 1.7
Cavia porcellus [4]
  No. of sensitive: 0
Cavia porcellus [5]
  No. of sensitive: 7
Cavia porcellus [6]
  No. of sensitive: 8

## C=C1CC(CCCCCCCCCCC)OC1=O (centres undefined)
Cavia porcellus [8]
  Average skin reaction: 1
Cavia porcellus [9]
  Average skin reaction: 0.9
Cavia porcellus [10]
  Average skin reaction: 1.2
Cavia porcellus [4]
  No. of sensitive: 10
Cavia porcellus [5]
  No. of sensitive: 7
Cavia porcellus [6]
  No. of sensitive: 8

## C=C1CC(C)(C)OC1=O
Cavia porcellus [1]
  Average skin reaction: 0.5
Cavia porcellus [2]
  Average skin reaction: 0
Cavia porcellus [3]
  Average skin reaction: 0
Cavia porcellus [4]
  No. of sensitive: 6
Cavia porcellus [5]
  No. of sensitive: 0
Cavia porcellus [6]
  No. of sensitive: 0

## C=C1C(=O)OC2CC3(C)CCCC(C)C3=CC12 (centres undefined)
Cavia porcellus [1]
  Average skin reaction: 0
Cavia porcellus [2]
  Average skin reaction: 3
Cavia porcellus [3]
  Average skin reaction: 2.1
Cavia porcellus [4]
  No. of sensitive: 0
Cavia porcellus [5]
  No. of sensitive: 7
Cavia porcellus [6]
  No. of sensitive: 8

## C=C1CC2(CCCC2)OC1=O
Cavia porcellus [1]
  Average skin reaction: 0
Cavia porcellus [2]
  Average skin reaction: 0.2
Cavia porcellus [3]
  Average skin reaction: 0.1
Cavia porcellus [4]
  No. of sensitive: 0
Cavia porcellus [5]
  No. of sensitive: 2
Cavia porcellus [6]
  No. of sensitive: 1

## C=C1CC2(CCCCC2)OC1=O
Cavia porcellus [1]
  Average skin reaction: 0.1
Cavia porcellus [2]
  Average skin reaction: 0.5
Cavia porcellus [3]
  Average skin reaction: 0.8
Cavia porcellus [4]
  No. of sensitive: 2
Cavia porcellus [5]
  No. of sensitive: 5
Cavia porcellus [6]
  No. of sensitive: 8

## C=C1C(=O)O[C@@H]2C[C@@]3(C)CCCC(=C)[C@@H]3C[C@H]12 [ISOALANTOLACTONE]
Cavia porcellus [1]
  Average skin reaction: 0
Cavia porcellus [2]
  Average skin reaction: 1.4
Cavia porcellus [3]
  Average skin reaction: 1.4
Cavia porcellus [4]
  No. of sensitive: 0
Cavia porcellus [5]
  No. of sensitive: 7
Cavia porcellus [6]
  No. of sensitive: 8

## C=C1CCOC1=O [TULIPALINE A]
Cavia porcellus [1]
  Average skin reaction: 1.9
Cavia porcellus [2]
  Average skin reaction: 0.1
Cavia porcellus [4]
  No. of sensitive: 10
Cavia porcellus [5]
  No. of sensitive: 1
